The results in this text go back to ChEMBL document CHEMBL1799953, “Backbone cyclic peptide inhibitors of protein kinase B (PKB/Akt)” (J Med Chem, 2011).

Each structure is given as a SMILES string. pIC50: −log10 of the molar value. *1 amine or outer side, *2 acyl side, *3 side chain or, on linkers, in order; H or OH if unused. Where a SMILES comes first, the peptide text is derived from it. Bridges are numbered along the chain shown (N, C = ends). [ ]: non-standard residue; d: D form. N(6-aminohexyl)Gly = O=C(CN(CCCCCCN[*:3])[*:1])[*:2]; NGly(3-aminopropyl) = O=C(CN(CCCN[*:3])[*:1])[*:2]; N(2-Aminoethyl)Gly = O=C(CN(CCN[*:3])[*:1])[*:2]; Gly(N-(CH2)6NH2) = NCCCCCCNCC(=O)O; Gly(N-2-aminoethyl) = NCCNCC(=O)O; Cha = N[C@@H](CC1CCCCC1)C(=O)O; Gly(N(CH2)3NH2) = NCCCNCC(=O)O; hLeu = CC(C)CC[C@H](N)C(=O)O; Nva = CCC[C@H](N)C(=O)O; Dap = NC[C@H](N)C(=O)O; CO = O=C([*:1])[*:2]; Nlys = NCCCCNCC(=O)O

In one assay the target is T1, RAC-alpha serine/threonine-protein kinase (Homo sapiens, UniProt P31749). The assay is described as follows: Inhibition of Akt using RPRTSSF peptide and [gamma32]ATP by cell-free radioactive assay. An outline of the steps: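 Same reaction: HisΔPHPKBEEEFlag (0.005 units), 50 mM Hepes pH 7.4, 0.1 mM EGTA, 0.1% 2-mercaptoethanol, 10 mM magnesium acetate, 3 μM RPRTSSF, 10 μM [γ32P]ATP. Peptide stock concentration determined by UV spectrophotometry; reference peptide run in every assay.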
T1 sequence (P31749 whole entry): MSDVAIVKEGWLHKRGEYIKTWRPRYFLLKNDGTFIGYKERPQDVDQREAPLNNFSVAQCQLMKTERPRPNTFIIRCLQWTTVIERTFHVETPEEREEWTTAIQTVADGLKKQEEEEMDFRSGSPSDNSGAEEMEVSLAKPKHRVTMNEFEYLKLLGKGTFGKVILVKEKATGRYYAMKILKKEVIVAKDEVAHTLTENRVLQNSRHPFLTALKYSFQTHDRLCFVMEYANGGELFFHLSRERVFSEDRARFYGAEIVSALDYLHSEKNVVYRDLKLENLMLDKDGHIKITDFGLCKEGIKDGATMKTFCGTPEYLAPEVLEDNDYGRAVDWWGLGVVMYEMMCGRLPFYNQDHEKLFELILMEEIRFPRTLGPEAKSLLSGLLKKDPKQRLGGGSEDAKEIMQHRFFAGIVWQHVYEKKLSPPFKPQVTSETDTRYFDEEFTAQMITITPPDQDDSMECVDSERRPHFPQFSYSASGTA
The term pIC50 denotes the IC50 on a negative log10 scale, so that one unit is a factor of ten. Take `CCC[C@H](NC(=O)[C@H](CCCN=C(N)N)NC(=O)[C@H](CN)NC(=O)[C@@H](N)CCCN=C(N)N)C(=O)N[C@@H](Cc1ccc(O)cc1)C(=O)N[C@@H](CN)C(=O)N[C@@H](CCC(C)C)C(N)=O`: the pIC50 was 6.07.
The same measure, in the same setting: with `CCC[C@H](NC(=O)[C@H](CCCN=C(N)N)NC(=O)[C@H](CCCCN)NC(=O)[C@@H](N)CCCN=C(N)N)C(=O)N[C@@H](Cc1ccc(O)cc1)C(=O)N[C@@H](CN)C(=O)N[C@@H](CCC(C)C)C(N)=O` the figure was 5.67.
In the case of `CCC[C@H](NC(=O)[C@H](CCCN=C(N)N)NC(=O)[C@H](CC1CCCCC1)NC(=O)[C@@H](N)CCCN=C(N)N)C(=O)N[C@@H](Cc1ccc(O)cc1)C(=O)N[C@@H](CN)C(=O)N[C@@H](CCC(C)C)C(N)=O` (H-R[Cha]R[Nva]Y[Dap][hLeu]-NH2), the pIC50 was 6.02.
Turning to `CCC[C@H](NC(=O)[C@H](CCCN=C(N)N)NC(=O)CN(CCCN)C(=O)[C@@H](N)CCCN=C(N)N)C(=O)N[C@@H](Cc1ccc(O)cc1)C(=O)N[C@@H](CN)C(=O)N[C@@H](CCC(C)C)C(=O)N(CCN)CC(N)=O` (H-R[Gly(N(CH2)3NH2)]R[Nva]Y[Dap][hLeu][Gly(N-2-aminoethyl)]-NH2), the pIC50 is 6.49.
On to `CCC[C@H](NC(=O)[C@H](CCCN=C(N)N)NC(=O)CN(CCN)C(=O)[C@@H](N)CCCN=C(N)N)C(=O)N[C@@H](Cc1ccc(O)cc1)C(=O)N[C@@H](CN)C(=O)N[C@@H](CCC(C)C)C(=O)N(CCCN)CC(N)=O` (H-R[Gly(N-2-aminoethyl)]R[Nva]Y[Dap][hLeu][Gly(N(CH2)3NH2)]-NH2), for which the pIC50 is 6.60.
With `CCC[C@H](NC(=O)[C@H](CCCN=C(N)N)NC(=O)CN(CCN)C(=O)[C@@H](N)CCCN=C(N)N)C(=O)N[C@@H](Cc1ccc(O)cc1)C(=O)N[C@@H](CN)C(=O)N[C@@H](CCC(C)C)C(=O)N(CCCCN)CC(N)=O` (H-R[Gly(N-2-aminoethyl)]R[Nva]Y[Dap][hLeu][Nlys]-NH2), the pIC50 is 6.75.
With `CCC[C@H](NC(=O)[C@H](CCCN=C(N)N)NC(=O)CN(CCCCCCN)C(=O)[C@@H](N)CCCN=C(N)N)C(=O)N[C@@H](Cc1ccc(O)cc1)C(=O)N[C@@H](CN)C(=O)N[C@@H](CCC(C)C)C(=O)N(CCN)CC(N)=O` (H-R[Gly(N-(CH2)6NH2)]R[Nva]Y[Dap][hLeu][Gly(N-2-aminoethyl)]-NH2), the pIC50 was 6.49.
Turning to `CCC[C@H](NC(=O)[C@H](CCCN=C(N)N)NC(=O)CN(CCCCCCN)C(=O)[C@@H](N)CCCN=C(N)N)C(=O)N[C@@H](Cc1ccc(O)cc1)C(=O)N[C@@H](CN)C(=O)N[C@@H](CCC(C)C)C(=O)N(CCCCN)CC(N)=O` (H-R[Gly(N-(CH2)6NH2)]R[Nva]Y[Dap][hLeu][Nlys]-NH2), the pIC50 was 6.80.
As for `CCC[C@@H]1NC(=O)[C@H](CCCNC(=N)N)NC(=O)CN(C(=O)[C@@H](N)CCCNC(=N)N)CCNC(=O)NCCCCCCN(CC(N)=O)C(=O)[C@H](CCC(C)C)NC(=O)[C@H](CN)NC(=O)[C@H](Cc2ccc(O)cc2)NC1=O` (H-R[N(2-Aminoethyl)Gly]R[Nva]Y[Dap][hLeu][N(6-aminohexyl)Gly]-NH2; linker 2-8 via CO), the negative logarithm of the IC50 (pIC50) is 6.54.
On to `CCC[C@@H]1NC(=O)[C@H](CCCNC(=N)N)NC(=O)CN(C(=O)[C@@H](N)CCCNC(=N)N)CCNC(=O)NCCCN(CC(N)=O)C(=O)[C@H](CCC(C)C)NC(=O)[C@H](CN)NC(=O)[C@H](Cc2ccc(O)cc2)NC1=O` (H-R[N(2-Aminoethyl)Gly]R[Nva]Y[Dap][hLeu][NGly(3-aminopropyl)]-NH2; linker 2-8 via CO), for which the pIC50 is 6.04.
Regarding `CCC[C@@H]1NC(=O)[C@H](CCCN=C(N)N)NC(=O)CN(C(=O)[C@@H](N)CCCN=C(N)N)CCNC(=O)NCCCCN(CC(N)=O)C(=O)[C@H](CCC(C)C)NC(=O)[C@H](CN)NC(=O)[C@H](Cc2ccc(O)cc2)NC1=O` (H-R[N(2-Aminoethyl)Gly]R[Nva]Y[Dap][hLeu][Nlys]-NH2; linker 2-8 via CO), the pIC50 is 6.55.
For `CCC[C@@H]1NC(=O)[C@H](CCCNC(=N)N)NC(=O)CN(C(=O)[C@@H](N)CCCNC(=N)N)CCCCCCNC(=O)NCCCN(CC(N)=O)C(=O)[C@H](CCC(C)C)NC(=O)[C@H](CN)NC(=O)[C@H](Cc2ccc(O)cc2)NC1=O` (H-R[N(6-aminohexyl)Gly]R[Nva]Y[Dap][hLeu][NGly(3-aminopropyl)]-NH2; linker 2-8 via CO), the pIC50 was 6.80.

The next assay deals with T1, RAC-alpha serine/threonine-protein kinase. The assay can be described thus: Inhibition of Akt using RPRTSSF peptide and [gamma32]ATP at 5 uM by cell-free radioactive assay relative to control. In outline: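 Cell-free 32P kinase assay: HisΔPHPKBEEEFlag (0.005 units, one-step Ni-NTA partial purification), 50 mM Hepes pH 7.4, 0.1 mM EGTA, 0.1% 2-mercaptoethanol, 10 mM magnesium acetate, 3 μM RPRTSSF substrate, 10 μM [γ32P]ATP (1 μCi/well). Inhibitor at 5 μM. Activity loss expressed as percent of uninhibited reaction.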
One may read the inhibition as the drop in the measured response relative to a control, in per cent. For `CCC[C@@H]1NC(=O)[C@H](CCCNC(=N)N)NC(=O)CN(C(=O)[C@@H](N)CCCNC(=N)N)CCNC(=O)NCCCCCCN(CC(N)=O)C(=O)[C@H](CCC(C)C)NC(=O)[C@H](CN)NC(=O)[C@H](Cc2ccc(O)cc2)NC1=O` (H-R[N(2-Aminoethyl)Gly]R[Nva]Y[Dap][hLeu][N(6-aminohexyl)Gly]-NH2; linker 2-8 via CO), the inhibition is 100%.
Same read-out and setting: with `CCC[C@@H]1NC(=O)[C@H](CCCNC(=N)N)NC(=O)CN(C(=O)[C@@H](N)CCCNC(=N)N)CCNC(=O)NCCCN(CC(N)=O)C(=O)[C@H](CCC(C)C)NC(=O)[C@H](CN)NC(=O)[C@H](Cc2ccc(O)cc2)NC1=O` (H-R[N(2-Aminoethyl)Gly]R[Nva]Y[Dap][hLeu][NGly(3-aminopropyl)]-NH2; linker 2-8 via CO) the figure was 98%; with `CCC[C@@H]1NC(=O)[C@H](CCCNC(=N)N)NC(=O)CN(C(=O)[C@@H](N)CCCNC(=N)N)CCCCCCNC(=O)NCCCN(CC(N)=O)C(=O)[C@H](CCC(C)C)NC(=O)[C@H](CN)NC(=O)[C@H](Cc2ccc(O)cc2)NC1=O` (H-R[N(6-aminohexyl)Gly]R[Nva]Y[Dap][hLeu][NGly(3-aminopropyl)]-NH2; linker 2-8 via CO), 100%.
